For series [1], the system named is MOLT-3 lymphoblastic leukemia cell line. Description: Cytotoxic assay. Type of series: cell-based, human. Particulars: for IC50: Homo sapiens. A digest of the protocol:
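MOLT-3 leukemia cells (passage 15–25) grown in RPMI-1640 with 2 mM L-glutamine, penicillin-streptomycin, sodium pyruvate, glucose, 10 % FBS. Seeding was at 5 × 10³ – 2 × 10⁴ cells/well, 24 h at 37C, 5 % CO₂. Serial dilutions of test compound in DMSO then given for 48 h. XTT read-out at 550 nm. Normal-cell comparator: MRC-5 in DMEM, MTT read-out. IC50 is the concentration for 50 % growth inhibition.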

The subject of series [2] is 4 cancer cell lines (HepG2, HuCCA-1, A549, MOLT-3). Put plainly: Cytotoxic assay, range over the four cancer cell lines. Type of series: cell-based. Particulars: Homo sapiens, read-out: IC50, range over the tested cancer cell lines. The essentials:
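Human HepG2 (DMEM), HuCCA-1 and A549 (Ham's F12), and MOLT-3 (RPMI-1640) were all in 10 % FBS. MRC-5 normal fibroblasts were in DMEM. Seeding was at 5 × 10³ – 2 × 10⁴ cells/well for 24 h at 37C. Serial dilutions of test compound (DMSO solvent) were given for 48 h. Adherent lines were read by MTT and MOLT-3 by XTT, absorbance 550 nm. IC50 is the concentration for 50 % growth inhibition.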

In series [3] the test system is HuCCA-1 cholangiocarcinoma cancer cell line. Put plainly: Cytotoxic assay. Type of series: cell-based, human. The note with it: IC50 for normal cell (MRC-5) / IC50 for cancer cell. The essentials: (§1)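 A549 (passage 20–26) and HuCCA-1 (passage 115–121) kept in Ham's F12 with 2 mM L-glutamine, 100 U/mL penicillin-streptomycin, 10 % FBS; MRC-5 fibroblasts (passage 19–23) in DMEM, 10 % FBS. Cells seeded at 5 × 10³ – 2 × 10⁴/well in RPMI-1640 + 10 % FBS, 24 h at 37C, 5 % CO₂. DMSO-dissolved test compound added as serial dilutions, 48 h. MTT, absorbance 550 nm; IC50 = 50 % growth inhibition.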

Series [4] concerns A549 lung carcinoma cell line. Description: Cytotoxic assay. Type of series: cell-based, human. A digest of the protocol:
as §1

In series [5] the test system is HepG2 hepatocellular carcinoma cell line. Description: Cytotoxic assay. The class given is cell-based, human.
The nature of series [6]: Cytotoxicity against normal cell line. Type of series: cell-based. The note with it: human, MRC-5 normal fetal lung fibroblast cells.
Setting [7] is: IC50 for normal cell (MRC-5) / IC50 for cancer cell.

Each structure is given as a SMILES string. Where two headings read alike, the source gives them in different places.

As to `CC1=CC(=O)c2c(O)cccc2C1=O` [Compound 10, plumbagin], the IC50 was 1380 nM in series [1] (MOLT-3, read-out: Experimental pIC50 MOLT-3 (converted)) and 1380 to 13600 nM in series [2].
`COc1cccc2c1C(=O)c1c(O)c3c(c(O)c1C2=O)C[C@@](O)(C(=O)CO)C[C@@H]3O[C@H]1C[C@H](N)[C@H](O)[C@H](C)O1` [Doxorubicin, doxorubicin]: in series [3], the “Selectivity index (SI) HuCCA-1” value is reported as 1.08. Besides, the IC50 came out at 310 nM in series [4] (Homo sapiens, A549, 48 h, read-out: IC50 A549) and 460 nM in series [5] (Homo sapiens, HepG2, 48 h, read-out: IC50 HepG2, MTT, 48 h). In addition, the “Selectivity index (SI) A549” value in series [4] (setting [7]) worked out at 3.02. The “Selectivity index (SI) HepG2” value in series [5] (setting [7]) is recorded as 2.02. This compound also displayed an IC50 at 48 h in series [6] of 930 nM.
As for `COc1cc([C@@H]2c3cc4c(cc3[C@@H](O[C@@H]3O[C@@H]5CO[C@@H](C)O[C@H]5[C@H](O)[C@H]3O)[C@H]3COC(=O)[C@H]23)OCO4)cc(OC)c1O` [Etoposide, etoposide], the IC50 in series [1] (MOLT-3, 48 h, read-out: IC50 MOLT-3) turned out to be 60 nM. For the same compound, the “Selectivity index (SI) MOLT-3” value in series [1] (setting [7]) is recorded as 218.85. This compound also gave an IC50 at 48 h in series [6] of 13400 nM.
